Source: ChEMBL document CHEMBL1212693, “Dorsomorphin inhibits BMP signals required for embryogenesis and iron metabolism” (Nat Chem Biol, 2008)
Active and inactive are the calls of the source. No cut-off for these calls is given here.

Columns and labels:
Danio rerio [1] = species: Danio rerio; experiment: Inhibition of BMPR1 in zebrafish assessed as penetrance of moderate embryonic axis dorsalization at 1 uM treated at 3 hrs post-fertilization measured at 48 hrs; parameters: scale not given: the % may be the effect or the level left
Outline: (§1)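 Compound added at the stated times and concentrations. Gross morphology scored visually at up to 48 h.p.f. for dorsalization of the embryonic axis.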

Mus musculus [2] = species: Mus musculus; experiment: Inhibition of BMPR1-mediated Smad-8 phosphorylation in BMP7-stimulated mouse BMPR2 deficient PASMC at 4 uM treated 30 mins before BMP7measured after 30 mins by immunoblot analysis
Mus musculus [3] = species: Mus musculus; experiment: Inhibition of BMPR1-mediated Smad-1 phosphorylation in BMP4-stimulated mouse BMPR2 deficient PASMC at 4 uM treated 30 mins before BMP4 challenge measured after 30 mins by immunoblot analysis
Outline: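 PASMCs (wild-type or BMPR-II–deficient) were kept 24 h in RPMI with 0.5% FCS, preincubated 30 min with compound or vehicle, then stimulated 30 min with recombinant BMP (10 ng ml−1). Extracts in SDS-lysis buffer were immunoblotted for phospho-SMAD1/5/8, with total SMAD1 and α-tubulin as loading controls. Bands were quantitated by phosphorimager.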

Mus musculus [4] = experiment: Inhibition of iron-dextran conjugate-induced Smad-1 phosphorylation in C57BL/6 mouse at 23 ug/g, iv after 1 hr; assay type: functional, organism-based
Mus musculus [5] = species: Mus musculus; experiment: Inhibition of BMPR1-mediated Smad-5 phosphorylation in BMP4-stimulated mouse PASMC at 100 to 200 ng/ml treated 30 mins before BMP4 challenge measured after 30 mins by immunoblot analysis
Outline: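 Mouse PASMCs were held 24 h in RPMI with 0.5% FCS. They were preincubated 30 min with test agent, noggin or vehicle, then exposed to recombinant BMP4 for 30 min. SDS lysates were immunoblotted for phospho-SMAD1/5/8 and bands quantified by phosphorimager. Dose-dependence was fitted as a Hill plot.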

Danio rerio [6] = species: Danio rerio; experiment: Inhibition of BMPR1 in zebrafish assessed as penetrance of moderate embryonic axis dorsalization at 2 uM treated at 3 hrs post-fertilization measured at 48 hrs; parameters: scale not given: the % may be the effect or the level left
Danio rerio [7] = species: Danio rerio; experiment: Inhibition of BMPR1 in zebrafish assessed as penetrance of moderate embryonic axis dorsalization at 10 uM treated continuously from 2 hrs post-fertilization measured after 48 hrs; parameters: scale not given: the % may be the effect or the level left; outline: as §1
Mus musculus [8] = species: Mus musculus; experiment: Inhibition of ALK3-mediated Smad-5 phosphorylation in BMPR2 deficient mouse PASMC at 10 uM by immunoblot analysis
Outline: (§2)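 BMPR-II–deficient mouse PASMCs (RPMI, 10% FBS) transiently transfected with constitutively active ALK2, ALK3 or ALK6 cDNA, or plasmid-only control. Incubated with or without compound (10 µM). Extracts lysed in SDS buffer, run on SDS-PAGE and immunoblotted for phospho-SMAD1/5/8; quantitated by phosphorimager.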

Danio rerio [9] = species: Danio rerio; experiment: Inhibition of BMPR1 in zebrafish assessed as severity of embryonic axis dorsalization at 10 uM treated at 2 to 8 hrs post-fertilization measured at 48 hrs; parameters: scale not given: the % may be the effect or the level left
Danio rerio [10] = species: Danio rerio; experiment: Inhibition of BMPR1 in zebrafish assessed as penetrance of normal embryonic axis dorsalization at 10 uM treated continuously from 2 hrs post-fertilization measured after 48 hrs; parameters: scale not given: the % may be the effect or the level left
Danio rerio [11] = species: Danio rerio; experiment: Inhibition of BMPR1 in zebrafish assessed as penetrance of mild embryonic axis dorsalization at 10 uM treated continuously from 4 hrs post-fertilization measured after 48 hrs; parameters: scale not given: the % may be the effect or the level left; outline: as §1
Danio rerio [12] = species: Danio rerio; experiment: Inhibition of BMPR1 in zebrafish assessed as increase in myod expression at 10 uM treated at 12 hrs post-fertilization measured at 48 hrs
Danio rerio [13] = species: Danio rerio; experiment: Inhibition of BMPR1 in zebrafish assessed as severity of embryonic axis dorsalization at 10 uM treated at 6 to 8 hrs post-fertilization measured at 48 hrs; parameters: scale not given: the % may be the effect or the level left
Mus musculus [14] = species: Mus musculus; experiment: Inhibition of BMPR1-mediated Smad-5 phosphorylation in BMP6-stimulated mouse PASMC at 4 uM treated 30 mins before BMP6 challenge measured after 30 mins by immunoblot analysis
Outline: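 Wild-type mouse PASMCs were kept in RPMI with 0.5% FCS for 24 h. They were preincubated with compound or vehicle for 30 min, then stimulated for 30 min with recombinant BMP2, BMP4, BMP6 or BMP7 at 10 ng ml−1. Lysates in SDS buffer were immunoblotted with anti-phospho-SMAD1/5/8. Total SMAD1 and α-tubulin served as loading controls, and bands were quantified by phosphorimager.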

Danio rerio [15] = species: Danio rerio; experiment: Inhibition of BMPR1 in zebrafish assessed as penetrance of normal embryonic axis dorsalization at 10 uM treated at 6 to 8 hrs post-fertilization measured at 48 hrs; parameters: scale not given: the % may be the effect or the level left
Danio rerio [16] = species: Danio rerio; experiment: Inhibition of BMPR1 in zebrafish assessed as severity of embryonic axis dorsalization at 10 uM treated at 2 to 4 hrs post-fertilization measured at 48 hrs; parameters: scale not given: the % may be the effect or the level left
Mus musculus [17] = species: Mus musculus; experiment: Inhibition of ALK6-mediated Smad-1 phosphorylation in BMPR2 deficient mouse PASMC at 10 uM by immunoblot analysis; outline: as §2
HepG2 = experiment: Inhibition of hepcidin mRNA expression in human HepG2 cells at 10 uM […] by qRT-PCR analysis relative to control; assay type: functional
Mus musculus [18] = species: Mus musculus; experiment: Inhibition of BMPR1-mediated Smad-5 phosphorylation in BMP7-stimulated mouse BMPR2 deficient PASMC at 4 uM treated 30 mins before BMP7 challenge measured after 30 mins by immunoblot analysis
Danio rerio [19] = species: Danio rerio; experiment: Inhibition of BMPR1 in zebrafish assessed as penetrance of mild embryonic axis dorsalization at 10 uM treated at 2 to 4 hrs post-fertilization measured at 48 hrs; parameters: scale not given: the % may be the effect or the level left; outline: as §1
Danio rerio [20] = species: Danio rerio; experiment: Inhibition of AMPK in zebrafish assessed as embryonic axis dorsalization at 10 uM treated at 3 hrs post-fertilization measured at 48 hrs; parameters: scale not given: the % may be the effect or the level left
Danio rerio [21] = species: Danio rerio; experiment: Inhibition of BMPR1 in zebrafish assessed as penetrance of mild embryonic axis dorsalization at 10 uM treated continuously from 8 hrs post-fertilization measured at 48 hrs; parameters: scale not given: the % may be the effect or the level left; outline: as §1
Mus musculus [22] = species: Mus musculus; experiment: Inhibition of ALK2-mediated Id1 promoter activity in BMPR2 deficient mouse PASMC at 10 uM by immunoblot analysis
Outline: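 BMPR-II–deficient mouse PASMCs at 50% confluence co-transfected with Id1 promoter firefly luciferase (BRE-Luc, 0.3 µg), caALK2, caALK3 or caALK6 (0.6 µg), and pRL-TK Renilla (0.2 µg). Compound (4–10 µM) or vehicle added 1 h after transfection. Activity read as firefly/Renilla ratio by dual luciferase assay; n = 3, mean ± s.d.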

Danio rerio [23] = species: Danio rerio; experiment: Inhibition of BMPR1 in zebrafish assessed as penetrance of moderate embryonic axis dorsalization at 10 uM treated at 2 to 8 hrs post-fertilization measured at 48 hrs; parameters: scale not given: the % may be the effect or the level left; outline: as §1
Danio rerio [24] = species: Danio rerio; experiment: Inhibition of BMPR1 in zebrafish assessed as penetrance of mild embryonic axis dorsalization at 10 uM treated at 6 to 8 hrs post-fertilization measured at 48 hrs; parameters: scale not given: the % may be the effect or the level left; outline: as §1
Danio rerio [25] = species: Danio rerio; experiment: Inhibition of BMPR1 in zebrafish assessed as penetrance of normal embryonic axis dorsalization at 10 uM treated continuously from 8 hrs post-fertilization measured at 48 hrs; parameters: scale not given: the % may be the effect or the level left
Mus musculus [26] = species: Mus musculus; experiment: Inhibition of ALK6-mediated Smad-5 phosphorylation in BMPR2 deficient mouse PASMC at 10 uM by immunoblot analysis; outline: as §2
Mus musculus [27] = species: Mus musculus; experiment: Inhibition of ALK6-mediated Smad-8 phosphorylation in BMPR2 deficient mouse PASMC at 10 uM by immunoblot analysis; outline: as §2

c1cc(-c2cnn3cc(-c4ccc(OCCN5CCCCC5)cc4)cnc23)ccn1 [DORSOMORPHIN]
Activity (Danio rerio [1]): 0% | inhibition (Mus musculus [2]): Active | inhibition (Mus musculus [3]): Active | inhibition (Mus musculus [4]): Active | inhibition (Mus musculus [5]): Active | Activity (Danio rerio [6]): 0% | Activity (Danio rerio [7]): 0% | inhibition (Mus musculus [8]): Active | Activity (Danio rerio [9]): 100% | Activity (Danio rerio [10]): 0% | Activity (Danio rerio [11]): 0% | Activity (Danio rerio [12]): Active | Activity (Danio rerio [13]): 0% | inhibition (Mus musculus [14]): Active | Activity (Danio rerio [15]): 0% | Activity (Danio rerio [16]): 0% | inhibition (Mus musculus [17]): Active | fold change (FC) (HepG2): 50 | inhibition (Mus musculus [18]): Active | Activity (Danio rerio [19]): 10% | Activity (Danio rerio [20]): 100% | Activity (Danio rerio [21]): 85% | inhibition (Mus musculus [22]): Dose-dependent effect | Activity (Danio rerio [23]): 0% | Activity (Danio rerio [24]): 95% | Activity (Danio rerio [25]): 15% | inhibition (Mus musculus [26]): Active | inhibition (Mus musculus [27]): Active
